pIC50: −log10 of the molar value.
Target: T1, Broad substrate specificity ATP-binding cassette transporter ABCG2 (Homo sapiens, UniProt Q9UNQ0)
T1 sequence (Q9UNQ0 whole entry): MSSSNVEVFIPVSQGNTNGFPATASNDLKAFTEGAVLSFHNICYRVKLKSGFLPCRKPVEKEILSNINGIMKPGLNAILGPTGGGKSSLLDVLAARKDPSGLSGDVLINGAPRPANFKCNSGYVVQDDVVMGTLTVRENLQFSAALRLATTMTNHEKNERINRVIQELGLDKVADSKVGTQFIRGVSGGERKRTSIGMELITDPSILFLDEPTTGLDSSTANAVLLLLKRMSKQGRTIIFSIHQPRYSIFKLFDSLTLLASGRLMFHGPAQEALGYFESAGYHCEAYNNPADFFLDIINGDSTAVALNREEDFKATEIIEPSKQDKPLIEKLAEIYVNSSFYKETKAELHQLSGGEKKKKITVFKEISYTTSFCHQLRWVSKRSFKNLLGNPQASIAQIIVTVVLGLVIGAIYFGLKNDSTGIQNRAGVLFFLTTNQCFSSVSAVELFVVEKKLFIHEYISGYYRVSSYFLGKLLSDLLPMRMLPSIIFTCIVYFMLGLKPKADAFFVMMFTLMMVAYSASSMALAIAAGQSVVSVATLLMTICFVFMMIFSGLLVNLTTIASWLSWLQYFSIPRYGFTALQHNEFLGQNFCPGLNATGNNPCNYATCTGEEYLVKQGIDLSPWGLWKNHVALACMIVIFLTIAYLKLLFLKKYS
Experiment: Inhibition of GFP-tagged human BCRP expressed in MDCK2 cells pre-incubated for 30 mins followed by Hoechst 33342 addition and further incubated for 120 mins by Hoechst 33342 accumulation assay
Assay type: cell-based, MDCK-II
Conditions: not given; call rule not given here
How it was run: (§1)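 MDCK II cells stably carrying human BCRP cDNA C-terminally fused to GFP are washed in KHB, pH 7.4. About 30,000 cells/well are preincubated 30 min at 37 °C with compound up to 10 μM (DMSO ≤0.1%, methanol ≤5% for poorly soluble compounds). Hoechst 33342 is added from a 10 μM solution, and fluorescence (ex 355/em 460) is read every 60 s for 120 min. The steady-state mean (100–109 min) is fitted to a four-parameter logistic curve.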
`COc1ccc(C(=O)Nc2ccccc2-c2nnn(-c3ccc(C(F)(F)F)cc3)n2)cc1OC` showed a pIC50 of 6.57.

Tested on: not listed separately
Experiment: Solubility in water
Assay type: physicochemical
Conditions: buffer
In the case of `CCOc1ccc(-n2nnc(-c3ccccc3NC(=O)c3ccc([N+](=O)[O-])cc3)n2)cc1`, the solubility was “Insoluble”. With `O=C(Nc1ccccc1-c1nnn(-c2ccc(C(F)(F)F)cc2)n1)c1ccc([N+](=O)[O-])cc1` the solubility was “Insoluble”. For `CCOc1ccc(-n2nnc(-c3ccccc3NC(=O)c3ccc(C(F)(F)F)cc3)n2)cc1`, the solubility was “Insoluble”. In the case of `CCCc1ccc(-n2nnc(-c3ccccc3NC(=O)c3ccc(C(F)(F)F)cc3)n2)cc1`, the solubility was “Insoluble”. With `O=C(Nc1ccccc1-c1nnn(-c2ccc(C(F)(F)F)cc2)n1)c1ccc(C(F)(F)F)cc1` the solubility was “Insoluble”. With `COc1ccc(C(=O)Nc2ccccc2-c2nnn(-c3ccc(C(F)(F)F)cc3)n2)cc1OC` the solubility was “Insoluble”.

Tested on: not listed separately
Experiment: Solubility in DMSO
Assay type: physicochemical
Conditions: not given
With `CCOc1ccc(-n2nnc(-c3ccccc3NC(=O)c3ccc([N+](=O)[O-])cc3)n2)cc1` the solubility was greater than 10 mM. `O=C(Nc1ccccc1-c1nnn(-c2ccc(C(F)(F)F)cc2)n1)c1ccc([N+](=O)[O-])cc1` showed a solubility greater than 10 mM. In the case of `CCOc1ccc(-n2nnc(-c3ccccc3NC(=O)c3ccc(C(F)(F)F)cc3)n2)cc1`, the solubility was greater than 10 mM. With `CCCc1ccc(-n2nnc(-c3ccccc3NC(=O)c3ccc(C(F)(F)F)cc3)n2)cc1` the solubility was greater than 10 mM. With `O=C(Nc1ccccc1-c1nnn(-c2ccc(C(F)(F)F)cc2)n1)c1ccc(C(F)(F)F)cc1` the solubility was greater than 10 mM. `COc1ccc(C(=O)Nc2ccccc2-c2nnn(-c3ccc(C(F)(F)F)cc3)n2)cc1OC` gave a solubility greater than 10 mM.

Target: T1, Broad substrate specificity ATP-binding cassette transporter ABCG2
Experiment: Inhibition of GFP-tagged human BCRP expressed in MDCK2 cells up to 10 uM pre-incubated for 30 mins followed by Hoechst 33342 addition and further incubated for 120 mins by Hoechst 33342 accumulation assay
Assay type: cell-based
Conditions: mdck-ii, 2 h
How it was run: as §1
In the case of `CCOc1ccc(-n2nnc(-c3ccccc3NC(=O)c3ccc([N+](=O)[O-])cc3)n2)cc1`, the “inhibition (INH)” value was “Not Active”. With `O=C(Nc1ccccc1-c1nnn(-c2ccc(C(F)(F)F)cc2)n1)c1ccc([N+](=O)[O-])cc1` the “inhibition (INH)” value was “Not Active”. In the case of `CCOc1ccc(-n2nnc(-c3ccccc3NC(=O)c3ccc(C(F)(F)F)cc3)n2)cc1`, the “inhibition (INH)” value was “Not Active”. With `CCCc1ccc(-n2nnc(-c3ccccc3NC(=O)c3ccc(C(F)(F)F)cc3)n2)cc1` the “inhibition (INH)” value was “Not Active”. In the case of `O=C(Nc1ccccc1-c1nnn(-c2ccc(C(F)(F)F)cc2)n1)c1ccc(C(F)(F)F)cc1`, the “inhibition (INH)” value was “Not Active”.

Target: ABCB1 (P-gp) (Homo sapiens, UniProt P08183)
Sequence (P08183 whole entry): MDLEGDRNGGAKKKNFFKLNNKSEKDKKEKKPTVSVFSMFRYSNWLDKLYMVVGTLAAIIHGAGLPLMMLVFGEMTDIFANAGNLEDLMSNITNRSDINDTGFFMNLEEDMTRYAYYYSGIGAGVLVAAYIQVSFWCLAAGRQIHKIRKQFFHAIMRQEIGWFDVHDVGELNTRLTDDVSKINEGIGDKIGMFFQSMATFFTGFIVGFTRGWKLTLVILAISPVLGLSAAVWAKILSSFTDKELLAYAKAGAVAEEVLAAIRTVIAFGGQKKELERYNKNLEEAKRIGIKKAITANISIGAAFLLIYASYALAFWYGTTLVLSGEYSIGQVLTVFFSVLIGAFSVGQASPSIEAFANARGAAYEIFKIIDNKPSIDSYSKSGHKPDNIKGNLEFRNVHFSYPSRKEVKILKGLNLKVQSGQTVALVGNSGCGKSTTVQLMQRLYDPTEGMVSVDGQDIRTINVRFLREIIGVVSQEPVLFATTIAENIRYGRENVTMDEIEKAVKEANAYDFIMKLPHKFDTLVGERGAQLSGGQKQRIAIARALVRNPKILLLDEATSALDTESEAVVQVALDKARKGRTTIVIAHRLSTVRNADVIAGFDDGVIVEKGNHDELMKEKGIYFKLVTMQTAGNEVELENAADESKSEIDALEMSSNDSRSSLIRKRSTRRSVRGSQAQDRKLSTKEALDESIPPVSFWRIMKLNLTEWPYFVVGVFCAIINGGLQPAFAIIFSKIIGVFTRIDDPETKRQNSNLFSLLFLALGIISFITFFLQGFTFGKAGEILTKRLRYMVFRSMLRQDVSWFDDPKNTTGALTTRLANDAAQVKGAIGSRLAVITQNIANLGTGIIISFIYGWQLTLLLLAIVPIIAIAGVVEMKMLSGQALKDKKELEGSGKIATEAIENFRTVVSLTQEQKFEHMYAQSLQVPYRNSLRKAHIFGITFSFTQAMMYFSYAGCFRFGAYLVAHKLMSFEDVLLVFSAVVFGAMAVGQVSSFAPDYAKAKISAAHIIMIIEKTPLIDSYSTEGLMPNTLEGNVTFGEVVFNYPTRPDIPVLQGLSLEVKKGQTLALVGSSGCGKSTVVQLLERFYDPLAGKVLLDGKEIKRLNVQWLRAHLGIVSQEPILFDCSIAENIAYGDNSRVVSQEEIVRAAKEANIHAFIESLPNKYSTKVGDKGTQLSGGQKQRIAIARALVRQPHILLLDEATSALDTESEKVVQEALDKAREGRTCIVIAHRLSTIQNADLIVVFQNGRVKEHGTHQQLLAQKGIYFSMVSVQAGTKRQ
Experiment: Inhibition of ABCB1 in human A2780adr cells at 10 uM pre-incubated for 30 mins followed by calcein AM addition and further incubated for 60 mins by calcein AM assay
Assay type: cell-based, A2780 ADR
Conditions: probe calcein AM
For `CCOc1ccc(-n2nnc(-c3ccccc3NC(=O)c3ccc([N+](=O)[O-])cc3)n2)cc1`, the inhibition at 1 h, 10 µM was less than 25%. `O=C(Nc1ccccc1-c1nnn(-c2ccc(C(F)(F)F)cc2)n1)c1ccc([N+](=O)[O-])cc1` gave an inhibition at 1 h, 10 µM of less than 25%. `CCOc1ccc(-n2nnc(-c3ccccc3NC(=O)c3ccc(C(F)(F)F)cc3)n2)cc1` showed an inhibition at 1 h, 10 µM of less than 25%. In the case of `CCCc1ccc(-n2nnc(-c3ccccc3NC(=O)c3ccc(C(F)(F)F)cc3)n2)cc1`, the inhibition at 1 h, 10 µM was less than 25%. In the case of `O=C(Nc1ccccc1-c1nnn(-c2ccc(C(F)(F)F)cc2)n1)c1ccc(C(F)(F)F)cc1`, the inhibition at 1 h, 10 µM was less than 25%. `COc1ccc(C(=O)Nc2ccccc2-c2nnn(-c3ccc(C(F)(F)F)cc3)n2)cc1OC` showed an inhibition at 1 h, 10 µM of less than 25%.

Target: Multidrug resistance-associated protein 1 (Homo sapiens, UniProt P33527)
Sequence (P33527 whole entry): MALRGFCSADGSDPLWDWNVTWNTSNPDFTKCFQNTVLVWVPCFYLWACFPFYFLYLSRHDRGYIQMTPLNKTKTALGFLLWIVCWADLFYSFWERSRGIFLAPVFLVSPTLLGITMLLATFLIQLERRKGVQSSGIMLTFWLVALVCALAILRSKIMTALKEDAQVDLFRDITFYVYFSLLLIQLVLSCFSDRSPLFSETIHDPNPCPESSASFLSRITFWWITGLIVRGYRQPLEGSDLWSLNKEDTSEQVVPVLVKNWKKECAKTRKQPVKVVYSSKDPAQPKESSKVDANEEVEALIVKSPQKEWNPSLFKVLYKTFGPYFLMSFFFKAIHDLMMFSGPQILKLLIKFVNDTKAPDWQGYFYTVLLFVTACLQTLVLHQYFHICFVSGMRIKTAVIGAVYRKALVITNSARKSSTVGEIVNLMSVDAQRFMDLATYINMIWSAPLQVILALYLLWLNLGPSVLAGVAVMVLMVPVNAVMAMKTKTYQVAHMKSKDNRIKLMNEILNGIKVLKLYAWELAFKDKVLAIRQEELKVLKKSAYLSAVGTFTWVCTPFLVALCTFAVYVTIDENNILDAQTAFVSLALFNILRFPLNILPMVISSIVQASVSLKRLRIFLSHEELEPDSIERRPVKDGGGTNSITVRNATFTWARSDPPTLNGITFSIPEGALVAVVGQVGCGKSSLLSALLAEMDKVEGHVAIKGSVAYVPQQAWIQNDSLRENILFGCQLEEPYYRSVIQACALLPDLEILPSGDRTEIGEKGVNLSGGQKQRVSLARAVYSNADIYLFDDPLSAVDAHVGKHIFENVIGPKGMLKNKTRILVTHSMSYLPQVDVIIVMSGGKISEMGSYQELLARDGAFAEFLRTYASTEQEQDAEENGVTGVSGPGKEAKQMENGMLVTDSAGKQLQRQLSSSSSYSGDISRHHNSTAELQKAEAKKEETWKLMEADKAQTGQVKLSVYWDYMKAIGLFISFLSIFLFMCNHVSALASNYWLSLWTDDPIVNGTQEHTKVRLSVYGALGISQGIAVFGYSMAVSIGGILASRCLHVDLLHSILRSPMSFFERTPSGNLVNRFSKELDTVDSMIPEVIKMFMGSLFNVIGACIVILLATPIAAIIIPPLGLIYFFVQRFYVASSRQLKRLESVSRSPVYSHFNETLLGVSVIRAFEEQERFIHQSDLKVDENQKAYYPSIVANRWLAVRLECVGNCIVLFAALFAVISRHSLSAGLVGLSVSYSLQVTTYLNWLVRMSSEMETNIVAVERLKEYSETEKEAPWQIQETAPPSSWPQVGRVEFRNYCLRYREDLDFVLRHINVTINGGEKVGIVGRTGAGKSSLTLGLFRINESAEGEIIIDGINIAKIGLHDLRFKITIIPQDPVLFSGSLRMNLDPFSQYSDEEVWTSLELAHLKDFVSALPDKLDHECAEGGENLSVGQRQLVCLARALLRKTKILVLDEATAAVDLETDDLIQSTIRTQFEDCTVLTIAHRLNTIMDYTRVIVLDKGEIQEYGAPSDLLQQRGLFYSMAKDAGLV
Experiment: Inhibition of MRP1 in human H69AR cells at 10 uM pre-incubated for 30 mins followed by calcein AM addition and further incubated for 60 mins by calcein AM assay
Conditions: 1 h
With `CCOc1ccc(-n2nnc(-c3ccccc3NC(=O)c3ccc([N+](=O)[O-])cc3)n2)cc1` the “inhibition (INH)” value was “Not Active”. For `O=C(Nc1ccccc1-c1nnn(-c2ccc(C(F)(F)F)cc2)n1)c1ccc([N+](=O)[O-])cc1`, the “inhibition (INH)” value was “Not Active”. With `CCOc1ccc(-n2nnc(-c3ccccc3NC(=O)c3ccc(C(F)(F)F)cc3)n2)cc1` the “inhibition (INH)” value was “Not Active”. In the case of `CCCc1ccc(-n2nnc(-c3ccccc3NC(=O)c3ccc(C(F)(F)F)cc3)n2)cc1`, the “inhibition (INH)” value was “Not Active”. For `O=C(Nc1ccccc1-c1nnn(-c2ccc(C(F)(F)F)cc2)n1)c1ccc(C(F)(F)F)cc1`, the “inhibition (INH)” value was “Not Active”. In the case of `COc1ccc(C(=O)Nc2ccccc2-c2nnn(-c3ccc(C(F)(F)F)cc3)n2)cc1OC`, the “inhibition (INH)” value was “Not Active”.

Target: T2, BCRP (ABCG2) (Homo sapiens, UniProt Q9UNQ0)
T2 sequence (Q9UNQ0 whole entry): T1 sequence (Q9UNQ0 whole entry)
Experiment: Inhibition of GFP-tagged human BCRP expressed in MDCK2 cells pre-incubated for 30 mins followed by Hoechst 33342 addition and further incubated for 120 mins by Hoechst 33342 accumulation assay relative to XR9577
Assay type: cell-based, MDCK-II
Conditions: MDCK2 cells expressing GFP-tagged human BCRP, probe Hoechst 33342, read-out: Imax
For `COc1ccc(C(=O)Nc2ccccc2-c2nnn(-c3ccc(C(F)(F)F)cc3)n2)cc1OC`, the Emax at 2 h was 85%.

Source: ChEMBL document CHEMBL3425464, “HM30181 Derivatives as Novel Potent and Selective Inhibitors of the Breast Cancer Resistance Protein (BCRP/ABCG2)” (J Med Chem, 2015)
